Data on one compound can be found in ChEMBL document CHEMBL4387704, “Design, synthesis and biological evaluation of novel isoindolinone derivatives as potent histone deacetylase inhibitors” (Eur J Med Chem, 2019).

Each structure is given as a SMILES string. Calls of active or inactive are those of the source. No cut-off for these calls is given here.

The target of one assay is Histone deacetylase 8 (Homo sapiens, UniProt Q9BY41). Kind of assay: Inhibition of HDAC8 (unknown origin) using Fluor de Lys substrate by fluorescence assay relative to control. The procedure, abridged:
(§1)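 Recombinant HDAC isoform assays run by a contract lab. Compounds in DMSO, 10-dose IC50 mode, 3-fold serial dilution from 50 μM. Duplicate runs; IC50 from curve fitting.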

Assay [1] has as its target Histone deacetylase 9 (Homo sapiens) (UniProt Q9UKV0). The assay can be described thus: Inhibition of HDAC9 (unknown origin) using Fluor de Lys substrate by fluorescence assay relative to control. The procedure, abridged: as §1
Assay [2] has as its target Polyamine deacetylase HDAC10 (Homo sapiens, UniProt Q969S8). Kind of assay: Inhibition of HDAC10 (unknown origin) using Fluor de Lys substrate by fluorescence assay relative to control. The procedure, abridged: as §1
For assay [3], the species on record is Homo sapiens. Kind of assay: Selectivity index, ratio of IC50 of HDCA8 (unknown origin) to IC50 of HDCA1 (unknown origin).
The species named for assay [4] is Homo sapiens. The assay can be described thus: Selectivity index, ratio of IC50 of HDCA11 (unknown origin) to IC50 of HDCA1 (unknown origin).
The subject of the next assay is HCT-15. Kind of assay: Growth inhibition of human HCT15 cells assessed as cell growth inhibition at 10 uM incubated for 48 hrs by sulforhodamine B assay. In kind it is functional. The settings on record: HCT-15, 48 h, read-out: GI.
The test system of another assay is NCI/ADR-RES. The assay can be described thus: Growth inhibition of human NCI/ADR-RES cells assessed as cell growth inhibition at 10 uM incubated for 48 hrs by sulforhodamine B assay. In kind it is functional. The settings on record: read-out: GI.
A further assay has as its system BT-549. The assay can be described thus: Growth inhibition of human BT549 cells assessed as cell growth inhibition at 10 uM incubated for 48 hrs by sulforhodamine B assay. In kind it is functional. The settings on record: BT-549, 48 h, read-out: GI.
Another assay deals with Hs-578T. Kind of assay: Growth inhibition of human Hs 578T cells assessed as cell growth inhibition at 10 uM incubated for 48 hrs by sulforhodamine B assay. Format: functional. The settings on record: read-out: GI.

Polyamine deacetylase HDAC10, sequence (Q969S8 whole entry): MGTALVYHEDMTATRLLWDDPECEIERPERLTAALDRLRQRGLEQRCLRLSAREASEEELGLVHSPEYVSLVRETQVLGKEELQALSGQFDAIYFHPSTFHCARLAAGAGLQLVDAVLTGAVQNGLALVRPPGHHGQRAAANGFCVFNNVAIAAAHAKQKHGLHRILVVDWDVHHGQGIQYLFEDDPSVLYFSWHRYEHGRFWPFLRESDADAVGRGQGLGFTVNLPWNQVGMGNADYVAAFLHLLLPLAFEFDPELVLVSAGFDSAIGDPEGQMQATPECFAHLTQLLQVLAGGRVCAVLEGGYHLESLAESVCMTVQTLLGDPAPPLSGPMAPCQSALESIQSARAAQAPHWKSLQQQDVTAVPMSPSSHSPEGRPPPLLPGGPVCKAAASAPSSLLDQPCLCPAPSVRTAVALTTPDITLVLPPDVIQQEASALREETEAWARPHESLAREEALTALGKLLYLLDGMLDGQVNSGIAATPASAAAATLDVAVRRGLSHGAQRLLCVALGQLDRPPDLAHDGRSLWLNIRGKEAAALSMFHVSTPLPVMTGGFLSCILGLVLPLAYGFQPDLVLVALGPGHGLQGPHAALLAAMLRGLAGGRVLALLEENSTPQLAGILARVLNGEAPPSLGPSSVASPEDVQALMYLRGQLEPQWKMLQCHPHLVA
Histone deacetylase 8, sequence (Q9BY41 whole entry, canonical isoform): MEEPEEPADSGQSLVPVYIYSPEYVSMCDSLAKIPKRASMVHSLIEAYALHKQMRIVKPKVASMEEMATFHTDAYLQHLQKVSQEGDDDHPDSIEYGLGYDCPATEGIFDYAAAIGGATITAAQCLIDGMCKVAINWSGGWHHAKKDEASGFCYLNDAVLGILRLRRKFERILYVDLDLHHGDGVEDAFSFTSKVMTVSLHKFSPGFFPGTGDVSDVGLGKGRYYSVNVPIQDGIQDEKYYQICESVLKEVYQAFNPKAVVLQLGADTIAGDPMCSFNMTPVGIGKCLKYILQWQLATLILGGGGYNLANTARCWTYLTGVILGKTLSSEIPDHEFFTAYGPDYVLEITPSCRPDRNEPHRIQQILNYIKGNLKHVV
Histone deacetylase 9 (Homo sapiens), sequence (Q9UKV0 whole entry): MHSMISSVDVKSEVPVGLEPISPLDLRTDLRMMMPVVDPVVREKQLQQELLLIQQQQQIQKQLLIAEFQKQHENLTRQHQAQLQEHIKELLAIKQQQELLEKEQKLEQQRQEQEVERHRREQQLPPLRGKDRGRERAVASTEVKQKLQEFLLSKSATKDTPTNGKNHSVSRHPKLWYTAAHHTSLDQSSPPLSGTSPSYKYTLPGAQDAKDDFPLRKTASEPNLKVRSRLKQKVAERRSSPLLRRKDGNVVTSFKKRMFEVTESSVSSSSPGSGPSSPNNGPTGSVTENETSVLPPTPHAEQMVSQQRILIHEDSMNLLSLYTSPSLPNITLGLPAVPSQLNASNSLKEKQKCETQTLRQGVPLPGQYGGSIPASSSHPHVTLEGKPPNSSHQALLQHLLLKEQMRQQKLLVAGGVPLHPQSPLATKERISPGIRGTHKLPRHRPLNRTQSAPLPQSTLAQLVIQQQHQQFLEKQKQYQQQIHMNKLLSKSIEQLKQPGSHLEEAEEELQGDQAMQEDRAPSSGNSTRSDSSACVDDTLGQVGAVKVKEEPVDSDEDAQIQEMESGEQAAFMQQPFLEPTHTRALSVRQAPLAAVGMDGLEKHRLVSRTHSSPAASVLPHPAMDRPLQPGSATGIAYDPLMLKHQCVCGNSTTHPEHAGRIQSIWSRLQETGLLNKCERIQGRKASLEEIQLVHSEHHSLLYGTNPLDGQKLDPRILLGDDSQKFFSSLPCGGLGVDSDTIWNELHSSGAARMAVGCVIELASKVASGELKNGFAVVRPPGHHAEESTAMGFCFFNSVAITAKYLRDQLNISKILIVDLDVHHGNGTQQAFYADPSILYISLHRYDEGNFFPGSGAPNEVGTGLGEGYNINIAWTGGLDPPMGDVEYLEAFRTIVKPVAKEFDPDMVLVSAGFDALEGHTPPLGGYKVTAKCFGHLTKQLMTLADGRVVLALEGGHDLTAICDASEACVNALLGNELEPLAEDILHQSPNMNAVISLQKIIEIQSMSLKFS

Consider `Nc1cc(F)ccc1NC(=O)c1ccc(CNC(=O)/C=C2\NC(=O)c3ccccc32)cc1`, for which the IC50 was determined as 1080 nM against Histone deacetylase 8 and 950 nM in assay [2]. Moreover, in assay [1], the inhibition result was “inactive”. In addition, the values for the Ratio IC50 in the assay filed under Homo sapiens [3] and in the assay filed under Homo sapiens [4] were 17 and 10, respectively. In addition, the inhibition of growth at 10 µM in the assay with HCT-15 was found to be 0.12%; in the assay on NCI/ADR-RES it was 18%; in the assay with BT-549 it was 6.06%; with Hs-578T, 29.3%.
